Laboratory results: ChEMBL document CHEMBL1130343, “Folate-based inhibitors of thymidylate synthase: synthesis and antitumor activity of gamma-linked sterically hindered dipeptide analogues of 2-desamino-2-methyl-N10-propargyl-5,8-dideazafolic acid (ICI 198583)” (J Med Chem, 1997)

Experiments:
[1] = organism: Mus musculus; assay: Compound was tested for inhibition of L1210:1565 cell growth in mouse.; format: functional, organism-based
How it was run: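 Growth inhibition measured in L1210:1565, a mouse L1210 mutant line with an impaired reduced folate/MTX transport carrier. The line was selected for resistance to CI-920, an RFC-transported agent, and is cross-resistant to MTX. Result expressed as IC50.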

[2] = organism: Mus musculus; assay: Compound was tested for inhibition of L1210 cell growth in mouse.; format: functional, organism-based
[3] = biological target: Thymidylate synthase (Mus musculus, UniProt P07607); assay: Inhibition of Thymidylate Synthase(TS) from mouse L1210 cells; format: cell-based; settings: read-out: Ki app
[4] = organism: Mus musculus; assay: Compound was tested for inhibition of L1210:R D1694 cell growth in mouse.; format: functional, organism-based; settings: L1210 (RD1694)
[5] = tested on: WIL2; assay: Compound was tested for inhibition of human W1L2 cell growth.; format: functional, cell-based

Sequence of Thymidylate synthase (P07607 whole entry): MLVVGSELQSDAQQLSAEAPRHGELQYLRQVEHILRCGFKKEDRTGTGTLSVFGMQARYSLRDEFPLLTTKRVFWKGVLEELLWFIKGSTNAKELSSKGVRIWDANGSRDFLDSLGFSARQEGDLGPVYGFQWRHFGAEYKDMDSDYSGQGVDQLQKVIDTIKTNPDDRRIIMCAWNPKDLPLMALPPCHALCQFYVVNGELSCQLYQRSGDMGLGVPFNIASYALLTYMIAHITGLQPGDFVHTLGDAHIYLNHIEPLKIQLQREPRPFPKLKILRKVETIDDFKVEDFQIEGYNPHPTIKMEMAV

Ki [3]: 42 nM
Structure (SMILES): C#CCN(Cc1ccc2nc(C)nc(O)c2c1)c1ccc(C(=O)N[C@@H](CCC(=O)NC(C)(C)C(=O)O)C(=O)O)cc1
IC50 [1]: 70 µM
IC50 [2]: 2500 nM
IC50 [4]: 7.1 µM
IC50 [5]: 310 nM
